For assay [1], the system named is NCI-H460. The assay can be described thus: Cytotoxicity against human NCI-H460 cells after 48 hrs by MTT assay. The class given is functional, cell-based. To be noted: NCI-H460, 48 h. An outline of the steps: (§1)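 MCF-7, NCI-H460 and SF-268 cells were exposed to serial dilutions for 48 h in RPMI 1640 with 10% fetal bovine serum. Viability was read by MTT colorimetric assay, and IC50 was taken as the concentration giving 50% inhibition of proliferation/survival.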

Assay [2] has as its system SF-268. Nature of the assay: Cytotoxicity against human SF268 cells after 48 hrs by MTT assay. The class given is functional, cell-based. To be noted: SF-268, 48 h. An outline of the steps:
as §1

Assay [3] concerns MCF7. Nature of the assay: Cytotoxicity against human MCF7 cells after 48 hrs by MTT assay. The class given is functional, cell-based. To be noted: MCF7, 48 h. An outline of the steps: as §1
In general terms: Tetrazolium dyes change colour on reduction, which living cells bring about.

Assay [4] concerns NCI-H460. Nature of the assay: Cell cycle arrest in human NCI-H460 cells assessed as accumulation at S phase at 10 ug/mL by flow cytometry. The class given is functional. An outline of the steps:
(§2)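 NCI-H460 cells taken at 75-85% confluency, seeded at 2.5 × 10^5 cells per 60 mm dish and left to reattach overnight. Treated overnight in complete RPMI 1640 at 10 µg/mL final (test agents) or 0.1 µM final (positive control), with DMSO ≤0.1 vol %. Harvested by trypsin, PBS-rinsed, resuspended in Krishan's buffer, then DNA-content flow cytometry gave G1/S/G2/M percentages.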
(A flow cytometer gives signals particle by particle.)

The subject of assay [5] is NCI-H460. Nature of the assay: Cell cycle arrest in human NCI-H460 cells assessed as accumulation at G1 phase at 10 ug/mL by flow cytometry. The class given is functional. Summed up: as §2
For assay [6], the system named is NCI-H460. The assay can be described thus: Cell cycle arrest in human NCI-H460 cells assessed as accumulation at G2/M phase at 10 ug/mL by flow cytometry. The class given is functional. Summed up: as §2
In assay [7] the test system is NCI-H460. The assay can be described thus: Cell cycle arrest in human NCI-H460 cells assessed as accumulation at S phase at 0.1 uM by flow cytometry. The class given is functional. An outline of the steps:
as §2

Assay [8] deals with NCI-H460. The assay can be described thus: Cell cycle arrest in human NCI-H460 cells assessed as accumulation at G1 phase at 0.1 uM by flow cytometry. The class given is functional. An outline of the steps: as §2
The test system of assay [9] is NCI-H460. The assay can be described thus: Cell cycle arrest in human NCI-H460 cells assessed as accumulation at G2/M phase at 0.1 uM by flow cytometry. The class given is functional. An outline of the steps:
as §2

Assay [10] has as its system NCI-H460. The assay can be described thus: Cell cycle arrest in human NCI-H460 cells assessed as accumulation at S phase at 3 uM by flow cytometry.
In assay [11] the test system is NCI-H460. The assay can be described thus: Cell cycle arrest in human NCI-H460 cells assessed as accumulation at G1 phase at 3 uM by flow cytometry.
For assay [12], the system named is NCI-H460. The assay can be described thus: Cell cycle arrest in human NCI-H460 cells assessed as accumulation at G2/M phase at 3 uM by flow cytometry.
Assay [13] relates to MCF7. The assay can be described thus: Cytotoxicity against human MCF7 cells at 10 ug/mL after 48 hrs by MTT assay. The class given is functional, cell-based.
The test system of assay [14] is SF-268. Nature of the assay: Cytotoxicity against human SF268 cells at 10 ug/mL after 48 hrs by MTT assay. The class given is functional, cell-based.
Assay [15] has as its system NCI-H460. The assay can be described thus: Cytotoxicity against human NCI-H460 cells at 10 ug/mL after 48 hrs by MTT assay. The class given is functional, cell-based.

The source made the active and inactive calls. No cut-off for these calls is given here.

Turning to `CC1(C)C[C@]23[C@@H](C(=O)O)CC[C@H]1[C@@H]2CC(=O)[C@@H]3CO`, the IC50 (commonly the concentration that inhibits the measured activity by half) with NCI-H460 [1] turned out to be 14.5 µM; with SF-268 [2], 7.8 µM; with MCF7 [3], 16.5 µM.
Regarding `CC1(C)C[C@]23[C@@H]4COC(=O)[C@H]2CC[C@H]1[C@@H]3CC4=O` [QUADRONE], the Activity in the assay on NCI-H460 [4] is reported as 6.3%; with NCI-H460 [5], 38.8%; in the assay on NCI-H460 [6], 54.8%. Also, the values for the IC50 with NCI-H460 [1], in the assay on SF-268 [2] and in the assay with MCF7 [3] were 12.4 µM, 16.9 µM and 14.3 µM, respectively.
With `CC(=O)O[C@H]1C(=O)[C@@]2(C)[C@H]([C@H](OC(=O)c3ccccc3)[C@]3(O)C[C@H](OC(=O)[C@H](O)[C@@H](NC(=O)c4ccccc4)c4ccccc4)C(C)=C1C3(C)C)[C@]1(OC(C)=O)CO[C@@H]1C[C@@H]2O` [PACLITAXEL], the figures for the Activity with NCI-H460 [7], with NCI-H460 [8] and in the assay with NCI-H460 [9] were 14%, 15.5% and 70.5%, respectively. In the assay on MCF7 [3], half-maximal inhibition (IC50) was put at 0.0112 µM.
For `C=C1C(=O)C[C@H]2[C@@H]3CC[C@H](C(=O)OC)[C@]12CC3(C)C`, the IC50 in the assay on NCI-H460 [1] came out at 9.4 µM; in the assay on SF-268 [2], 10.2 µM; in the assay on MCF7 [3], 16.7 µM.
In the case of `COC(=O)Nc1nc2cc(C(=O)c3cccs3)ccc2[nH]1` [NOCODAZOLE], the Activity in the assay with NCI-H460 [10] came out at 6.9%; in the assay with NCI-H460 [11] it was 13%; in the assay with NCI-H460 [12] it was 80.1%.
For `C=C1C(=O)C[C@H]2[C@@H]3CC[C@H](C(=O)O)[C@]12CC3(C)C`, the figures for the Activity in the assay on NCI-H460 [4], in the assay on NCI-H460 [5] and in the assay on NCI-H460 [6] were 16%, 40.7% and 43.7%, respectively. Moreover, the IC50 was 10.6 µM in the assay on NCI-H460 [1], 14.7 µM in the assay on SF-268 [2] and 24.1 µM with MCF7 [3].
As to `COC1=C(c2ccccc2)C(=O)C(OC)=C(c2ccccc2)C1=O` [BETULINAN A], the IC50 in the assay on NCI-H460 [1] is 58.4 µM; in the assay with SF-268 [2] it was 28 µM; in the assay with MCF7 [3] it was 8.7 µM.
Take `COC1=C(c2c[nH]c3ccccc23)C(=O)C(OC)=C(c2c[nH]c3ccccc23)C1=O` [ASTERRIQUINONE D]: the figures for the IC50 in the assay on NCI-H460 [1], with SF-268 [2] and in the assay on MCF7 [3] were 19.9 µM, 15.8 µM and 17.7 µM, respectively.
For `C=CC(C)(C)c1[nH]c2ccccc2c1C1=C(OC)C(=O)C(c2c[nH]c3ccccc23)=C(OC)C1=O`, the IC50 in the assay with NCI-H460 [1] was 24.2 µM; in the assay with SF-268 [2], 25.7 µM; in the assay on MCF7 [3], 4.1 µM.
On to `CC1C(=O)C[C@H]2[C@@H]3CC[C@H](C(=O)O)[C@]12CC3(C)C` (stereo partly specified), for which the outcome in the assay on MCF7 [13], in the assay on SF-268 [14] and with NCI-H460 [15] was inactive.
Regarding `COC[C@H]1C(=O)C[C@H]2[C@@H]3CC[C@H](C(=O)O)[C@]12CC3(C)C`, the figures for the Activity with NCI-H460 [4], in the assay with NCI-H460 [5] and with NCI-H460 [6] were 21.4%, 44.3% and 34.3%, respectively. Further, the values for the IC50 in the assay with NCI-H460 [1], with SF-268 [2] and with MCF7 [3] were 19.4 µM, 21.4 µM and 20.6 µM, respectively.
Take `COC(=O)C1(c2c[nH]c3ccccc23)C(=O)C(OC)=C(c2c[nH]c3ccccc23)C1=O` (stereo unspecified) [ASTERREDIONE]: the IC50 in the assay with NCI-H460 [1] turned out to be 17.4 µM; in the assay with SF-268 [2], 20.7 µM; in the assay with MCF7 [3] it was 25.2 µM.

Values taken from ChEMBL document CHEMBL1147262, “Cytotoxic constituents of Aspergillus terreus from the rhizosphere of Opuntia versicolor of the Sonoran Desert” (J Nat Prod, 2003).
